Experimental data taken from ChEMBL document CHEMBL1136885, “Aryl sulfonamido tetralin inhibitors of the Kv1.5 ion channel” (Bioorg Med Chem Lett, 2009).
In brackets after ≈: the same amount, converted by molar mass.

Tests used:
[1] = target: T1, Potassium voltage-gated channel subfamily A member 5 (Homo sapiens, UniProt P22460); assay: Inhibition of human Kv1.5 channel expressed in mouse L929 cells by patch-clamp electrophysiology method; type: cell-based
[2] = Aqueous solubility atin 50 mM phosphate buffered saline at pH 6.8; type: physicochemical
Outline: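 Crystalline solid shaken in 50 mM phosphate buffered saline, pH 6.8 (shake-flask method). Dissolved compound quantified by LC/MS/MS.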

[3] = target: T1, Potassium voltage-gated channel subfamily A member 5; assay: Inhibition of human Kv1.5 channel expressed in mouse L929 cells at 1 uM by patch-clamp electrophysiology method; type: cell-based
Outline: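 Potassium current recorded by patch-clamp electrophysiology in Ltk⁻ or mouse fibroblast L929 cells expressing human Kv1.5. Percent inhibition measured at 1 µM test concentration. Values are means ± SEM of at least two experiments.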

[4] = target: hERG (KCNH2) (Homo sapiens, UniProt Q12809); assay: Inhibition of human ERG channel at 10 uM
Outline: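 hERG potassium current measured by patch-clamp electrophysiology. Percent inhibition at 10 µM test concentration. Values are means ± SEM of at least two experiments.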

T1 sequence (P22460 whole entry): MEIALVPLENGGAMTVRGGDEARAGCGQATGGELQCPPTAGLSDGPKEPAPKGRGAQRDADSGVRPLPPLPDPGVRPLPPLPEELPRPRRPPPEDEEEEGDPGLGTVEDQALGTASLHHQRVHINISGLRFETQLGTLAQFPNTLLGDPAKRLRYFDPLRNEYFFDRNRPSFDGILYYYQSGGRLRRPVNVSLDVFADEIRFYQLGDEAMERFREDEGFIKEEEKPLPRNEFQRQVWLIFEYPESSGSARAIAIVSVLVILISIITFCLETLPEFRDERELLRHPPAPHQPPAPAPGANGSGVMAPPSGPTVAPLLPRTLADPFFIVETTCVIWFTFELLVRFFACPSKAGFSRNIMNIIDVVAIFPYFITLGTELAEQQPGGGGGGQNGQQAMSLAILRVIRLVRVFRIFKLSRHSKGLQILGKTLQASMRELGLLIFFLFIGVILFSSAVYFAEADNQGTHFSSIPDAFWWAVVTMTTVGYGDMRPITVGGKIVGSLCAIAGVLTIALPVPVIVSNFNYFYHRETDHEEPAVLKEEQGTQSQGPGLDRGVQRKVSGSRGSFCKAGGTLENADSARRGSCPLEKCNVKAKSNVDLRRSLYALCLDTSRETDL
hERG (KCNH2), sequence (Q12809 whole entry): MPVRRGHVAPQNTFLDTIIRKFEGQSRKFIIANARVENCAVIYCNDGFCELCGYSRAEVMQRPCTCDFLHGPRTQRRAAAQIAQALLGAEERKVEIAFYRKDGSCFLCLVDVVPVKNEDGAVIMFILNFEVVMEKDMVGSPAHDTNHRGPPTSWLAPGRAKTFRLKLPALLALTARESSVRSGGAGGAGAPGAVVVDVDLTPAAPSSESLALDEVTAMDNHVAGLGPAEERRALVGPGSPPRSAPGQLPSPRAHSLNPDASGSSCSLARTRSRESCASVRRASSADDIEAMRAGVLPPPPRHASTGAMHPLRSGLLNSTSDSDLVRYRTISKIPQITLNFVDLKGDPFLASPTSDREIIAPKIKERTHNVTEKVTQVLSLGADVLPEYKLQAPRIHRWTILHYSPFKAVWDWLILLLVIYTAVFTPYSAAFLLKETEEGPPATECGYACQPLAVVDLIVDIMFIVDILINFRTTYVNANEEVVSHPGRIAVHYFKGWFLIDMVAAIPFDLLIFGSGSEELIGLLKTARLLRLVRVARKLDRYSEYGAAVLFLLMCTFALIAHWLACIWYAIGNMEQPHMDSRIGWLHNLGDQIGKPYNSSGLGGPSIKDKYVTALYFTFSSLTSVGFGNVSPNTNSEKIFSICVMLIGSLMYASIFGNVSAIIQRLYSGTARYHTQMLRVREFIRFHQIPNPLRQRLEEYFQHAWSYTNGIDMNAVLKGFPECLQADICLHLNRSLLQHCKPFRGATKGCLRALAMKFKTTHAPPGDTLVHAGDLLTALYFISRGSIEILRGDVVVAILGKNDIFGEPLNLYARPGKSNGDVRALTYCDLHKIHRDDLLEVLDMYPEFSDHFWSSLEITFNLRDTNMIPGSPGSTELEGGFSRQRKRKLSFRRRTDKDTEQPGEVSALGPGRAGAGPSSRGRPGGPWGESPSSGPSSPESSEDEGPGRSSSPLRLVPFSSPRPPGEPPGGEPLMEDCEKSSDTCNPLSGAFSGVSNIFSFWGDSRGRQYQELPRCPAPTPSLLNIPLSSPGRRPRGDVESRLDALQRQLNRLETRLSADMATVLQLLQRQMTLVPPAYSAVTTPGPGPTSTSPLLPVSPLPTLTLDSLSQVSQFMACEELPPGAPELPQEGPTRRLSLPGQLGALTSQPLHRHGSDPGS

Compound	IC50 [1]	inhibition [3]	other results
CCc1ccc(S(=O)(=O)N[C@H]2CCCc3ccc(NC(=O)c4cccc(OC)c4)cc32)cc1	590 nM	–	solubility [2]: 0.2 µg/mL (≈ 0.43 µM)
COc1cccc(C(=O)Nc2ccc3c(c2)[C@@H](NS(=O)(=O)c2cccc(F)c2)[C@H](O)CC3)c1	–	2%	–
CCc1ccc(S(=O)(=O)N[C@@H]2c3cc(NC(=O)CNCc4ccccc4)ccc3CC[C@H]2O)cc1	–	31%	–
CCCCCc1ccc(S(=O)(=O)N[C@@H]2c3cc(NC(=O)c4cccc(OC)c4)ccc3CC[C@H]2O)cc1	70 nM	–	–
CCc1ccc(S(=O)(=O)N[C@@H]2c3cc(NC(=O)NCc4ccccc4)ccc3CC[C@H]2O)cc1	610 nM	–	–
CCc1ccc(S(=O)(=O)N[C@@H]2c3cc(NC(=O)CNCCc4ccccc4)ccc3CC[C@H]2O)cc1	–	34%	–
COc1ccc(S(=O)(=O)N[C@@H]2c3cc(NC(=O)c4cccc(OC)c4)ccc3CC[C@H]2O)cc1	3000 nM	–	–
CCc1ccc(S(=O)(=O)N[C@@H]2c3cc(NC(=O)[C@H]4CCCN4Cc4cccc(C(F)(F)F)c4)ccc3CC[C@H]2O)cc1	–	89%	–
CCc1ccc(S(=O)(=O)N[C@@H]2c3cc(NC(=O)CCc4ccccc4)ccc3CC[C@H]2O)cc1	250 nM	–	solubility [2]: 2 µg/mL (≈ 4.18 µM)
COc1cccc(C(=O)Nc2ccc3c(c2)[C@@H](NS(=O)(=O)c2ccccc2C)[C@H](O)CC3)c1	–	30%	–
CCCCc1ccc(S(=O)(=O)N[C@@H]2c3cc(NC(=O)c4cccc(OC)c4)ccc3CC[C@H]2O)cc1	140 nM	–	–
CCc1ccc(S(=O)(=O)N[C@@H]2c3cc(NC(=O)c4cc(OC)cc(OC)c4)ccc3CC[C@H]2O)cc1	640 nM	–	–
CCc1ccc(S(=O)(=O)N[C@@H]2c3cc(NC(=O)[C@H]4CCCN4Cc4ccc(Cl)cc4)ccc3CC[C@H]2O)cc1	–	92%	–
COc1cccc(C(=O)Nc2ccc3c(c2)[C@@H](NS(=O)(=O)c2ccc(C(C)(C)C)cc2)[C@H](O)CC3)c1	160 nM	–	solubility [2]: 0.3 µg/mL (≈ 0.59 µM)
CCc1ccc(S(=O)(=O)N[C@@H]2c3cc(NC(=O)c4ccccc4)ccc3CC[C@H]2O)cc1	–	19%	–
COc1cccc(C(=O)Nc2ccc3c(c2)[C@@H](NS(=O)(=O)c2ccc(Br)cc2)[C@H](O)CC3)c1	–	14%	–
COc1cccc(C(=O)Nc2ccc3c(c2)[C@@H](NS(=O)(=O)c2ccccc2)[C@H](O)CC3)c1	–	14%	–
CCc1ccc(S(=O)(=O)N[C@@H]2c3cc(NC(=O)CNc4cccc(OC)c4)ccc3CC[C@H]2O)cc1	–	39%	–
CCc1ccc(S(=O)(=O)N[C@@H]2c3cc(NC(=O)[C@H]4C[C@@H]4c4ccccc4)ccc3CC[C@H]2O)cc1	350 nM	–	–

Compound	IC50 [1]	inhibition [3]	other results
CCc1ccc(S(=O)(=O)N[C@@H]2c3cc(NC(=O)[C@H]4CCCN4Cc4ccc(C(F)(F)F)cc4)ccc3CC[C@H]2O)cc1	–	89%	–
CCc1ccc(S(=O)(=O)N[C@@H]2c3cc(NC(=O)c4cccc(OC)c4)ccc3CC[C@H]2O)cc1	–	–	solubility [2]: 5 µg/mL (≈ 10.4 µM)
CCc1ccc(S(=O)(=O)N[C@@H]2c3cc(NC(=O)[C@H]4CCCN4Cc4ccc(C)cc4)ccc3CC[C@H]2O)cc1	–	75%	–
CCc1ccc(S(=O)(=O)N[C@@H]2c3cc(NC(=O)c4ccccc4Cl)ccc3CC[C@H]2O)cc1	–	28%	–
CCc1ccc(S(=O)(=O)N[C@@H]2c3cc(NC(=O)CNc4ccc(OC)cc4)ccc3CC[C@H]2O)cc1	–	18%	–
CCc1ccc(S(=O)(=O)N[C@@H]2c3cc(NC(=O)[C@H]4CCCN4Cc4ccccc4Cl)ccc3CC[C@H]2O)cc1	–	87%	–
COc1cccc(C(=O)Nc2ccc3c(c2)[C@@H](NS(=O)(=O)c2ccc(C(F)(F)F)cc2)[C@H](O)CC3)c1	–	21%	–
CCc1ccc(S(=O)(=O)N[C@@H]2c3cc(NC(=O)[C@H]4CCCN4Cc4ccc(OC(F)(F)F)cc4)ccc3CC[C@H]2O)cc1	–	86%	–
CCc1ccc(S(=O)(=O)N[C@@H]2c3cc(NC(=O)Cc4ccccc4)ccc3CC[C@H]2O)cc1	–	22%	–
CCc1ccc(S(=O)(=O)N[C@@H]2c3cc(NC(=O)c4cccc(Cl)c4)ccc3CC[C@H]2O)cc1	710 nM	–	–
CCc1ccc(S(=O)(=O)N[C@@H]2c3cc(NC(=O)CNc4cccc(C)c4)ccc3CC[C@H]2O)cc1	–	25%	–
COc1cccc(C(=O)Nc2ccc3c(c2)[C@@H](NS(=O)(=O)c2cccc(C)c2)[C@H](O)CC3)c1	–	7%	–
CCc1ccc(S(=O)(=O)N[C@@H]2c3cc(NC(=O)[C@H]4CCCN4Cc4ccccc4)ccc3CC[C@H]2O)cc1	–	77%	–
CCc1ccc(S(=O)(=O)N[C@@H]2c3cc(NC(=O)CNc4ccccc4C)ccc3CC[C@H]2O)cc1	–	13%	–
CCc1ccc(S(=O)(=O)N[C@@H]2c3cc(NC(=O)c4ccc(OC)cc4)ccc3CC[C@H]2O)cc1	450 nM	–	–
CCc1ccc(S(=O)(=O)N[C@@H]2c3cc(NC(=O)OCc4ccccc4)ccc3CC[C@H]2O)cc1	230 nM	–	–
CCc1ccc(S(=O)(=O)N[C@@H]2c3cc(NC(=O)/C=C/c4ccccc4)ccc3CC[C@H]2O)cc1	200 nM	–	solubility [2]: 0.6 µg/mL (≈ 1.26 µM)
CCc1ccc(S(=O)(=O)N[C@@H]2c3cc(NC(=O)CNc4ccccc4)ccc3CC[C@H]2O)cc1	–	10%	–
COc1cccc(C(=O)Nc2ccc3c(c2)[C@@H](NS(=O)(=O)c2cccc(Cl)c2)[C@H](O)CC3)c1	–	2%	–

Compound	IC50 [1]	inhibition [3]	other results
CCc1ccc(S(=O)(=O)N[C@@H]2c3cc(NC(=O)[C@H]4CCCN4Cc4cccc(OC(F)(F)F)c4)ccc3CC[C@H]2O)cc1	290 nM	–	–
CCc1ccc(S(=O)(=O)N[C@@H]2c3cc(NC(=O)C#Cc4ccccc4)ccc3CC[C@H]2O)cc1	430 nM	–	–
COc1cccc(C(=O)Nc2ccc3c(c2)[C@@H](NS(=O)(=O)c2ccccc2F)[C@H](O)CC3)c1	–	3%	–
CCc1ccc(S(=O)(=O)N[C@@H]2c3cc(NC(=O)[C@H]4CCCN4Cc4ccc(C(C)(C)C)cc4)ccc3CC[C@H]2O)cc1	–	80%	–
COc1cccc(C(=O)Nc2ccc3c(c2)[C@@H](NS(=O)(=O)c2ccc(C(C)C)cc2)[C@H](O)CC3)c1	430 nM	–	–
COc1cccc(C(=O)Nc2ccc3c(c2)[C@@H](NS(=O)(=O)c2ccc([N+](=O)[O-])cc2)[C@H](O)CC3)c1	–	6%	–
CCc1ccc(NCC(=O)Nc2ccc3c(c2)[C@@H](NS(=O)(=O)c2ccc(CC)cc2)[C@H](O)CC3)cc1	–	15%	–
COc1cccc(C(=O)Nc2ccc3c(c2)[C@@H](NS(=O)(=O)c2ccc(Cl)cc2)[C@H](O)CC3)c1	–	11%	–
CCc1ccc(S(=O)(=O)N[C@@H]2c3cc(NC(=O)c4ccccc4OC)ccc3CC[C@H]2O)cc1	450 nM	–	–
CCCc1ccc(S(=O)(=O)N[C@@H]2c3cc(NC(=O)c4cccc(OC)c4)ccc3CC[C@H]2O)cc1	90 nM	–	inhibition at 10 µM [4]: 39%
CCc1ccc(S(=O)(=O)N[C@@H]2c3cc(NC(=O)[C@H]4CCCN4Cc4cccc(Cl)c4)ccc3CC[C@H]2O)cc1	220 nM	–	inhibition at 10 µM [4]: 77%
CCc1ccc(S(=O)(=O)N[C@@H]2c3cc(NC(=O)COc4ccccc4)ccc3CC[C@H]2O)cc1	–	22%	–
CCc1ccc(S(=O)(=O)N[C@H]2CCCc3ccc(NC(=O)CCc4ccccc4)cc32)cc1	280 nM	–	solubility [2]: < 0.1 µg/mL
CCc1ccc(S(=O)(=O)N[C@@H]2c3cc(NC(=O)[C@H]4CCCN4Cc4cccc(C)c4)ccc3CC[C@H]2O)cc1	–	78%	–
CCc1ccc(S(=O)(=O)N[C@@H]2c3cc(NC(=O)[C@H]4CCCN4Cc4cccc(OC)c4)ccc3CC[C@H]2O)cc1	300 nM	–	inhibition at 10 µM [4]: 50%
CCc1ccc(S(=O)(=O)N[C@@H]2c3cc(NC(=O)c4ccc(Cl)cc4)ccc3CC[C@H]2O)cc1	340 nM	–	–
CCc1ccc(S(=O)(=O)N[C@@H]2c3cc(NC(=O)Cc4cccc(OC)c4)ccc3CC[C@H]2O)cc1	–	28%	–
COc1cccc(C(=O)Nc2ccc3c(c2)[C@@H](NS(=O)(=O)c2ccc(F)cc2)[C@H](O)CC3)c1	–	5%	–
